≈ marks a conversion by molar mass, not a printed value.
Columns and labels:
Type in all cases: functional
Oryctolagus cuniculus [1] = species on record: Oryctolagus cuniculus; test: Tested for its antiviral activity in primary rabbit kidney (PRK) cell cultures inoculated with vaccinia virus
Oryctolagus cuniculus [2] = species on record: Oryctolagus cuniculus; test: Tested for its antiviral activity in primary rabbit kidney (PRK) cell cultures inoculated with herpes simplex type 1 virus; range 4-10
In short: (§1)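 Primary rabbit kidney (PRK) cell cultures infected with HSV; inhibition of virus-induced cytopathogenicity scored; ID50 (µg/mL) is concentration reducing cytopathogenicity by 50%; means over three HSV-1 strains (KOS, F, McIntyre) or three HSV-2 strains (Lyons, 196, G), range across strains shown; top concentration 400 µg/mL.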

Oryctolagus cuniculus [3] = species on record: Oryctolagus cuniculus; test: Tested for its antimetabolic activity by measuring the concentration required for [2-14C]- Urd incorporation into host cell DNA by 50%; details: read-out: ID50 (the source's name)
In short: (§2)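 Primary rabbit kidney (PRK) cell cultures; incorporation of [methyl-3H]thymidine or [2-14C]2'-deoxyuridine into host cell DNA measured in presence of compound; value is concentration (µg/mL) reducing label incorporation by 50%; concentrations up to 400 µg/mL.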

Oryctolagus cuniculus [4] = species on record: Oryctolagus cuniculus; test: Tested for its antimetabolic activity by measuring the concentration required for [Me-3H] dThd incorporation into host cell DNA by 50%; details: read-out: ID50 (the source's name); in short: as §2
Oryctolagus cuniculus [5] = species on record: Oryctolagus cuniculus; test: Tested for its antiviral activity in primary rabbit kidney (PRK) cell cultures inoculated with herpes simplex type 2 virus; in short: as §1
Oryctolagus cuniculus [6] = species on record: Oryctolagus cuniculus; test: Tested for its antiviral activity in primary rabbit kidney (PRK) cell cultures inoculated with herpes simplex type 1 virus; in short: as §1
Oryctolagus cuniculus [7] = species on record: Oryctolagus cuniculus; test: Tested for its antiviral activity in primary rabbit kidney (PRK) cell cultures inoculated with herpes simplex type 2 virus; range 0.2-0.4; in short: as §1

Row | SMILES | ID50 (Oryctolagus cuniculus [1]) | ID50 (Oryctolagus cuniculus [2]) | IC50 (Oryctolagus cuniculus [3]) | IC50 (Oryctolagus cuniculus [4]) | ID50 (Oryctolagus cuniculus [5]) | ID50 (Oryctolagus cuniculus [6]) | ID50 (Oryctolagus cuniculus [7])
1 | CSCc1cn([C@H]2C[C@H](O)[C@@H](CO)O2)c(=O)[nH]c1=O | 200 µg/mL (≈ 694 µM) | 6 µg/mL (≈ 20.8 µM) | > 400 µg/mL | 100 µg/mL (≈ 347 µM) | 4 µg/mL (≈ 13.9 µM) | – | –
2 | C[S+]([O-])Cc1cn([C@H]2C[C@H](O)[C@@H](CO)O2)c(=O)[nH]c1=O (some centres not stated) | – | – | – | – | >400 µg/mL | >400 µg/mL | –
3 | CS(=O)(=O)Cc1cn([C@H]2C[C@H](O)[C@@H](CO)O2)c(=O)[nH]c1=O | 200 µg/mL (≈ 624 µM) | – | > 400 µg/mL | 300 µg/mL (≈ 937 µM) | >400 µg/mL | 4 µg/mL (≈ 12.5 µM) | –
4 | O=c1[nH]c(=O)n([C@H]2C[C@H](O)[C@@H](CO)O2)cc1I [IDOXURIDINE] | 0.2 µg/mL (≈ 0.565 µM) | – | 1.2 µg/mL (≈ 3.39 µM) | 2.5 µg/mL (≈ 7.06 µM) | – | 0.15 µg/mL (≈ 0.424 µM) | 0.3 µg/mL (≈ 0.847 µM)
